Measured values published in ChEMBL document CHEMBL1765010, “Reversible competitive α-ketoheterocycle inhibitors of fatty acid amide hydrolase containing additional conformational constraints in the acyl side chain: orally active, long-acting analgesics” (J Med Chem, 2011).
The source made the active and inactive calls.

test system: Mus musculus; test: Inhibition of FAAH in C57Bl/6J mouse brain assessed as increase of 2-arachidonoylglycerol level at 30 mg/kg, ip after 1 hr relative to control; format: functional; details: route intraperitoneal
In short: (§1)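 Male C57Bl/6J mice (<6 months, 20–28 g) dosed i.p. at 30 mg/kg in 18:1:1 saline:ethanol:emulphor emulsion; brains taken 1 h later. One mouse in the initial screen, 3 per group in the follow-up. Brain homogenized in CHCl3:MeOH:Tris pH 8.0 with deuterated lipid standards; organic extract quantified by reverse-phase C18 LC-ESI-MS/MS against vehicle controls.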

SMILES | fold change (FC)
O=C(c1ncc(-c2ccccn2)o1)C1Cc2ccc(Oc3ccccc3)cc2C1 (stereo not given) | 0.8
O=C(O)c1cccc(-c2cnc(C(=O)C3Cc4ccc(Oc5ccccc5)cc4C3)o2)n1 (stereo not given) | 0.9

biological target: T1, Fatty-acid amide hydrolase 1 (Rattus norvegicus, UniProt P97612); test: Inhibition of rat FAAH expressed in E. coli assessed as [14C]-labeled oleamide to oleic acid conversion; details: not given
T1 sequence (P97612 whole entry): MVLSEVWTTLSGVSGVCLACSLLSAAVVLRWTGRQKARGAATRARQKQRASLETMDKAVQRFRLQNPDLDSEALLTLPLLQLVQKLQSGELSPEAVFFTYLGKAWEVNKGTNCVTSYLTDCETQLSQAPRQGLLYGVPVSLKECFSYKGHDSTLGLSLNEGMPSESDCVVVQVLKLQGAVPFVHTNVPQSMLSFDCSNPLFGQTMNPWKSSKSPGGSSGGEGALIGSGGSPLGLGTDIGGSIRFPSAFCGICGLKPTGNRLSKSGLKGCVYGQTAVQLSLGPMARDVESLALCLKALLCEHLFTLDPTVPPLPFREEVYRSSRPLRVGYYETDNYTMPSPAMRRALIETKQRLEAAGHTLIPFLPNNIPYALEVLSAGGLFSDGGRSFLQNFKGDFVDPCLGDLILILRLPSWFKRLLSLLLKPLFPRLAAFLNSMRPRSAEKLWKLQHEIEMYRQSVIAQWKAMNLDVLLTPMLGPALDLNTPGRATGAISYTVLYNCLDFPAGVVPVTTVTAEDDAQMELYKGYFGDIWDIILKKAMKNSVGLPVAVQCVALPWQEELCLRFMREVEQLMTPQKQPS

SMILES | Ki [nM]
COC(=O)c1cnc(C(=O)[C@H]2CCc3cc(Oc4ccccc4)ccc3C2)o1 | 5.4
O=C(O)c1cccc(-c2cnc(C(=O)[C@@H]3CCc4cc(Oc5ccccc5)ccc4C3)o2)n1 | 220
N#Cc1cnc(C(=O)[C@H]2CCc3cc(OCc4ccccc4)ccc3C2)o1 | 3.2
N#Cc1cnc(C(=O)[C@H]2CCc3cc(-c4ccccc4)ccc3C2)o1 | 3.4
N#Cc1cnc(C(=O)[C@@H]2CCc3cc(Oc4ccccc4)ccc3C2)o1 | 54
O=C(c1ncc(-c2ccccn2)o1)[C@H]1CCc2cc(-c3ccccc3)ccc2C1 | 7.2
COC(=O)c1cnc(C(=O)[C@H]2CCc3cc(-c4ccccc4)ccc3C2)o1 | 55
COC(=O)c1cccc(-c2cnc(C(=O)[C@@H]3Cc4ccc(OCc5ccccc5)cc4C3)o2)n1 | 130
O=C(O)c1cccc(-c2cnc(C(=O)[C@@H]3Cc4ccc(Oc5ccccc5)cc4C3)o2)n1 | 550
O=C(c1nnc(-c2ccccn2)o1)[C@@H]1CCc2cc(Oc3ccccc3)ccc2C1 | 6.3
O=C(O)c1cccc(-c2cnc(C(=O)[C@H]3Cc4ccc(Oc5ccccc5)cc4C3)o2)n1 | 71
O=C(c1nnc(-c2ccccn2)o1)[C@H]1CCc2cc(Oc3ccccc3)ccc2C1 | 1
O=C(O)c1cccc(-c2cnc(C(=O)[C@H]3Cc4ccc(OCc5ccccc5)cc4C3)o2)n1 | 51
O=C(c1ncc(-c2ccccn2)o1)[C@H]1Cc2ccc(-c3ccccc3)cc2C1 | 1.9
O=C(c1ncco1)[C@H]1CCc2cc(-c3ccccc3)ccc2C1 | 57
COC(=O)c1cccc(-c2cnc(C(=O)[C@@H]3CCc4cc(OCc5ccccc5)ccc4C3)o2)n1 | 4500
O=C(c1ncco1)[C@H]1CCc2cc(Oc3ccccc3)ccc2C1 | 2.2
O=C(c1ncc(-c2ccccn2)o1)[C@@H]1CCc2cc(Oc3ccccc3)ccc2C1 | 290
O=C(c1ncco1)[C@H]1Cc2ccc(Oc3ccccc3)cc2C1 | 10
COC(=O)c1nnc(C(=O)[C@@H]2CCc3cc(Oc4ccccc4)ccc3C2)o1 | 1.6
O=C(c1nnco1)[C@H]1CCc2cc(Oc3ccccc3)ccc2C1 | 0.5
O=C(c1ncco1)[C@@H]1CCc2cc(OCc3ccccc3)ccc2C1 | 87
O=C(c1ncc(-c2ccccn2)o1)[C@@H]1Cc2ccc(-c3ccccc3)cc2C1 | 600

SMILES | Ki [nM]
COC(=O)c1cccc(-c2cnc(C(=O)[C@@H]3CCc4cc(Oc5ccccc5)ccc4C3)o2)n1 | 870
O=C(c1ncc(I)o1)[C@H]1CCc2cc(OCc3ccccc3)ccc2C1 | 4.1
COC(=O)c1cccc(-c2cnc(C(=O)[C@H]3CCc4cc(-c5ccccc5)ccc4C3)o2)n1 | 27
N#Cc1cnc(C(=O)[C@H]2CCc3cc(Oc4ccccc4)ccc3C2)o1 | 1.3
O=C(c1ncc(I)o1)C1CCc2cc(OCc3ccccc3)ccc2C1 (racemic) | 8
COC(=O)c1cccc(-c2cnc(C(=O)C3Cc4ccc(-c5ccccc5)cc4C3)o2)n1 (racemic) | 6.2
O=C(c1ncco1)[C@@H]1Cc2ccc(Oc3ccccc3)cc2C1 | 200
O=C(c1ncc(-c2ccccn2)o1)[C@@H]1Cc2ccc(Oc3ccccc3)cc2C1 | 42
O=C(c1ncc(-c2ccccn2)o1)[C@H]1Cc2ccc(Oc3ccccc3)cc2C1 | 2.1
N#Cc1cnc(C(=O)[C@@H]2CCc3cc(OCc4ccccc4)ccc3C2)o1 | 120
O=C(O)c1cccc(-c2cnc(C(=O)[C@@H]3CCc4cc(OCc5ccccc5)ccc4C3)o2)n1 | 740
O=C(c1ncc(-c2ccccn2)o1)[C@H]1Cc2ccc(OCc3ccccc3)cc2C1 | 1.4
COC(=O)c1cccc(-c2cnc(C(=O)[C@H]3Cc4ccc(Oc5ccccc5)cc4C3)o2)n1 | 98
COC(=O)c1cccc(-c2cnc(C(=O)[C@H]3CCc4cc(Oc5ccccc5)ccc4C3)o2)n1 | 2.2
COC(=O)c1cccc(-c2cnc(C(=O)[C@@H]3Cc4ccc(Oc5ccccc5)cc4C3)o2)n1 | 790
O=C(c1ncc(-c2ccccn2)o1)[C@H]1CCc2ccccc2C1 | 430
O=C(c1ncc(-c2ccccn2)o1)[C@@H]1CCc2cc(-c3ccccc3)ccc2C1 | 240
COC(=O)c1cnc(C(=O)[C@H]2CCc3cc(OCc4ccccc4)ccc3C2)o1 | 2.9
O=C(c1ncco1)[C@@H]1Cc2ccc(-c3ccccc3)cc2C1 | 140
O=C(c1ncc(-c2ccccn2)o1)[C@@H]1CCc2cc(OCc3ccccc3)ccc2C1 | 300
O=C(c1ncco1)[C@@H]1CCc2ccccc2C1 | 12000
N#Cc1cnc(C(=O)[C@@H]2CCc3cc(-c4ccccc4)ccc3C2)o1 | 62
O=C(c1ncco1)[C@H]1CCc2cc(OCc3ccccc3)ccc2C1 | 6.1

SMILES | Ki [nM]
O=C(O)c1cccc(-c2cnc(C(=O)[C@@H]3CCc4cc(-c5ccccc5)ccc4C3)o2)n1 | 500
COC(=O)c1cccc(-c2cnc(C(=O)[C@@H]3CCc4cc(-c5ccccc5)ccc4C3)o2)n1 | 700
O=C(O)c1cccc(-c2cnc(C(=O)[C@H]3CCc4cc(-c5ccccc5)ccc4C3)o2)n1 | 39
O=C(c1ncco1)[C@@H]1CCc2cc(-c3ccccc3)ccc2C1 | 460
COC(=O)c1cnc(C(=O)[C@@H]2CCc3cc(-c4ccccc4)ccc3C2)o1 | 1400
O=C(c1ncc(-c2ccccn2)o1)[C@@H]1CCc2ccccc2C1 | 3200
COC(=O)c1cnc(C(=O)[C@@H]2CCc3cc(OCc4ccccc4)ccc3C2)o1 | 53
COC(=O)c1cccc(-c2cnc(C(=O)[C@H]3CCc4cc(OCc5ccccc5)ccc4C3)o2)n1 | 18
O=C(O)c1cccc(-c2cnc(C(=O)C3Cc4ccc(-c5ccccc5)cc4C3)o2)n1 (racemic) | 57
O=C(c1ncc(I)o1)[C@@H]1CCc2cc(OCc3ccccc3)ccc2C1 | 700
O=C(c1ncco1)[C@@H]1CCc2cc(Oc3ccccc3)ccc2C1 | 410
O=C(c1nnco1)[C@@H]1CCc2cc(Oc3ccccc3)ccc2C1 | 1.4
O=C(c1ncc(-c2ccccn2)o1)[C@H]1CCc2cc(OCc3ccccc3)ccc2C1 | 3.2
COC(=O)c1nnc(C(=O)[C@H]2CCc3cc(Oc4ccccc4)ccc3C2)o1 | 1.5
COC(=O)c1cnc(C(=O)[C@@H]2CCc3cc(Oc4ccccc4)ccc3C2)o1 | 59
O=C(c1ncc(-c2ccccn2)o1)[C@@H]1Cc2ccc(OCc3ccccc3)cc2C1 | 110
O=C(c1ncco1)[C@H]1CCc2ccccc2C1 | 5100
O=C(O)c1cccc(-c2cnc(C(=O)[C@@H]3Cc4ccc(OCc5ccccc5)cc4C3)o2)n1 | 660
O=C(O)c1cccc(-c2cnc(C(=O)[C@H]3CCc4cc(OCc5ccccc5)ccc4C3)o2)n1 | 34
COC(=O)c1cccc(-c2cnc(C(=O)[C@H]3Cc4ccc(OCc5ccccc5)cc4C3)o2)n1 | 5.8
O=C(c1ncco1)[C@H]1Cc2ccc(-c3ccccc3)cc2C1 | 27

test system: Mus musculus; test: Inhibition of FAAH in C57Bl/6J mouse brain assessed as increase of anandamide level at 30 mg/kg, ip after 1 hr relative to control; format: functional; details: route intraperitoneal; in short: as §1

SMILES | fold change (FC)
O=C(c1ncc(-c2ccccn2)o1)C1Cc2ccc(Oc3ccccc3)cc2C1 (stereo not given) | 3
O=C(O)c1cccc(-c2cnc(C(=O)C3Cc4ccc(Oc5ccccc5)cc4C3)o2)n1 (stereo not given) | 1

biological target: not listed separately; test: Inhibition of full-length human FAAH expressed in COS-7 cells assessed as [14C]-labeled oleamide to oleic acid conversion; format: cell-based; details: not given
In short: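 Substrate 20 μM 14C-oleamide; three inhibitor concentrations. Reaction stopped in 0.1 N HCl at three time points, extracted with EtOAc and read by TLC.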

SMILES | Ki [nM]
COC(=O)c1cccc(-c2cnc(C(=O)C3CCc4cc(OCc5ccccc5)ccc4C3)o2)n1 (racemic) | > 10000
COC(=O)c1cccc(-c2cnc(C(=O)C3Cc4ccc(OCc5ccccc5)cc4C3)o2)n1 (racemic) | > 10000
O=C(c1ncco1)C1CCc2cc(OCc3ccccc3)ccc2C1 (racemic) | > 10000
O=C(c1ncco1)C1Cc2ccc(OCc3ccccc3)cc2C1 (racemic) | > 24

test system: Mus musculus; test: Antinociceptive activity in CD1 mouse assessed as thermal-stimulus induced tail flick latency at 1 to 3.2 mg/kg, iv after 150 mins; format: functional, organism-based; details: not given
In short: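 Mice given compound i.v.; tail-flick latency to 52 °C water measured at several times after dosing. Animals not responding within 5 s at baseline were excluded, and a 10 s cut-off was scored as 100%. % antinociception = 100 × (test − control latency)/(10 − control latency).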

SMILES | Activity
CN1CC[C@]23c4c5ccc(O)c4O[C@H]2[C@@H](O)C=C[C@H]3[C@H]1C5 | Active

test system: Mus musculus; test: Inhibition of FAAH in C57Bl/6J mouse brain assessed as increase of arachidonic acid level at 30 mg/kg, ip after 1 hr relative to control; format: functional; details: route intraperitoneal; in short: as §1

SMILES | fold change (FC)
O=C(c1ncc(-c2ccccn2)o1)C1Cc2ccc(Oc3ccccc3)cc2C1 (stereo not given) | 0.9
O=C(O)c1cccc(-c2cnc(C(=O)C3Cc4ccc(Oc5ccccc5)cc4C3)o2)n1 (stereo not given) | 0.8

test system: Mus musculus; test: Inhibition of FAAH in C57Bl/6J mouse brain assessed as increase of N-palmitoyl ethanolamine level at 30 mg/kg, ip after 1 hr relative to control; format: functional; details: route intraperitoneal; in short: as §1

SMILES | fold change (FC)
O=C(c1ncc(-c2ccccn2)o1)C1Cc2ccc(Oc3ccccc3)cc2C1 (stereo not given) | 7.4
O=C(O)c1cccc(-c2cnc(C(=O)C3Cc4ccc(Oc5ccccc5)cc4C3)o2)n1 (stereo not given) | 1.2
